Reference: article PMC7612593 (Nature, 2022)

How the values were obtained:
α4β3δ GABAAR [1] = settings: cited from earlier work
α4β3δ GABAAR [2] = molecular target: α4β3δ GABAAR (Homo sapiens, UniProt O14764+P28472+P48169); test: whole-cell patch clamp electrophysiology on the α4β3δ cell line; type: cell-based; settings: for receptors gated, % of total receptors gated by 10 mM GABA + 30 μM Etomidate: 10 mM each ligand, 2 s first pulse of two-pulse protocol, mean ± SD; for Hill coefficient: Hill plot of normalized peak amplitude against agonist concentration
β3δ GABAAR = molecular target: T1, β3δ GABAAR (Homo sapiens, UniProt O14764+P28472); test: whole-cell patch clamp electrophysiology on β3δ cells; type: cell-based; settings: for enhancement of GABA current by histamine: 300 μM histamine with 100 nM GABA
T1 sequence (P28472 26-473): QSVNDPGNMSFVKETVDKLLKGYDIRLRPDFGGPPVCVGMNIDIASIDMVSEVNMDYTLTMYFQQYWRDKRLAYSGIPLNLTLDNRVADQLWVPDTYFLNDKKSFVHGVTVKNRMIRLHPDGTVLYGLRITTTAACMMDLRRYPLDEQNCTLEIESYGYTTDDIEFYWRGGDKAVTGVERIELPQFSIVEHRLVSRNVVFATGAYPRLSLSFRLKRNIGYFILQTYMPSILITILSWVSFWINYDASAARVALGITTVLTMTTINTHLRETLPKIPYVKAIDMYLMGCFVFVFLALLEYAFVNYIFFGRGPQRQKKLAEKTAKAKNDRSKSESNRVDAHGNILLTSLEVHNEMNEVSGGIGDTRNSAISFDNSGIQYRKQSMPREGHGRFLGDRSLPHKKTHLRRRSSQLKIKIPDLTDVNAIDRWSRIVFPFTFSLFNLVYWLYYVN
T1 sequence (O14764 17-452 limits assumed): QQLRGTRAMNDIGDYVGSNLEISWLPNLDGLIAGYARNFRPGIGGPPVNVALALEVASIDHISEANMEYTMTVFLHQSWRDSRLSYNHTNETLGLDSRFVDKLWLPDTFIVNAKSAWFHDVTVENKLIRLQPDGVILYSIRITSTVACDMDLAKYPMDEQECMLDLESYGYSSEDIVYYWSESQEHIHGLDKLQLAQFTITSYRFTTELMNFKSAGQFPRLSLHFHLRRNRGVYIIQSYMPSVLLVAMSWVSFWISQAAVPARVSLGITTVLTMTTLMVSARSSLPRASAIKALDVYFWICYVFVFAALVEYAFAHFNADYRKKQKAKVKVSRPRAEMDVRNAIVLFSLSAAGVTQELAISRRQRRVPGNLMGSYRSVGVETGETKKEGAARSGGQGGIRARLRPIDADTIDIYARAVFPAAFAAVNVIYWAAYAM
Outline: (§1)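 Cells on coverslips were induced with tetracycline (2 μg/ml, 28–32 h); β3δ cells were the β3 line transiently transfected with δ. Whole-cell clamp at –50 mV, 20–22 °C, pH 7.4 bath, KCl/Mg-ATP pipette. […] One-way ANOVA.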

α4β3 GABAAR = α4β3 GABAAR (Homo sapiens, UniProt P28472+P48169); test: whole-cell patch clamp electrophysiology on α4β3 cells; type: cell-based; settings: for enhancement of GABA current by histamine: 300 μM histamine with 100 nM GABA
Outline: as §1

β3 GABAAR = molecular target: T2, β3 GABAAR (Homo sapiens, UniProt P28472); test: whole-cell patch clamp electrophysiology on β3 cells; type: cell-based; settings: for enhancement of GABA current by histamine: 300 μM histamine with 100 nM GABA
T2 sequence (P28472 26-473): T1 sequence (P28472 26-473)
Outline: as §1

α4β3γ2 GABAAR = α4β3γ2 GABAAR (Homo sapiens, UniProt P18507+P28472+P48169); test: radioligand assay, competition with pre-bound [3H]Ro15-4513, α4β3γ2 cell pool; type: binding; settings: membranes from α4β3γ2 cell pool
α1β3γ2 GABAAR = α1β3γ2 GABAAR (Homo sapiens, UniProt P14867+P18507+P28472); test: radioligand assay, competition with pre-bound [3H]Ro15-4513, α1β3γ2 cell line; type: binding; settings: membranes from α1β3γ2 cell line

For `Oc1noc2c1CCNC2` [THIP, 4,5,6,7-tetrahydroisoxazolo[5,4-c]pyridin-3-ol], the “potency and efficacy at α4β3δ relative to other receptors subtypes” value (α4β3δ GABAAR [1]) is given as “higher potency and supramaximal efficacy”.
For `NCCCC(=O)O` [GABA, γ-aminobutyric acid], the “activation of currents by GABA” value (α4β3δ GABAAR [2]; 100 nM GABA) was “robustly activates currents”, the “receptors gated, % of total receptors gated by 10 mM GABA + 30 μM Etomidate” value (α4β3δ GABAAR [2]) was 15.0 ± 6.0% and the “time for deactivating current to reach 50% of its original value” (α4β3δ GABAAR [2]; 200 ms pulse of 10 μM GABA in the absence of histamine) was 2.7 ± 0.7 s. For the same compound, the Hill coefficient (α4β3δ GABAAR [2]) was 0.9, the “gating by GABA” value (β3δ GABAAR; 200 μM GABA, 8 s pulse) was “not gated” and the “activation of currents by GABA” value (α4β3 GABAAR; 100 nM GABA) was “barely”. For the same compound, the “gating by GABA” value (β3 GABAAR; 200 μM GABA, 8 s pulse) was “not gated”.
With `CCOC(=O)c1ncn2c1CN(C)C(=O)c1cc(N=[N+]=[N-])ccc1-2` [Ro15-4513] the “effect on GABA currents” value (α4β3δ GABAAR [2]; whole-cell electrophysiology recordings, α4β3δ cell line) was “little effect”, the “binding of Ro15-4513” value (α4β3γ2 GABAAR) was “binds” and the “binding of Ro15-4513” value (α1β3γ2 GABAAR) was “binds”.
In the case of `NCCc1c[nH]cn1` [histamine], the “fast and slow time constants of deactivation” value (α4β3δ GABAAR [2]; 10 μM GABA pulse in the presence of 100 μM histamine, P = 0.03) is reported as “decreased significantly”, the “fraction of receptors with slow deactivation” value (α4β3δ GABAAR [2]; 10 μM GABA pulse in the presence of 100 μM histamine, P = 0.04) is reported as “increased” and the “enhancement of GABA current by histamine” value (α4β3δ GABAAR [2]; 300 μM histamine with 100 nM GABA) is reported as “robustly enhances”. The “receptors gated, % of total receptors gated by 10 mM GABA + 30 μM Etomidate” value (α4β3δ GABAAR [2]) was 50.2 ± 11.0%, the “time for deactivating current to reach 50% of its original value” (α4β3δ GABAAR [2]; 200 ms pulse of 10 μM GABA in the presence of 100 μM histamine) was 1.0 ± 0.4 s and the “decrease in peak current amplitude of the deactivating currents” value (α4β3δ GABAAR [2]; 200 ms pulse of 10 μM GABA, pre-application of 100 μM histamine, n = 4 cells) was 74.5 ± 11.9%. For the same compound, the Hill coefficient (α4β3δ GABAAR [2]) was 1.1, the “deactivation of currents following a brief pulse of 10 μM GABA” value (α4β3δ GABAAR [2]; continuous presence of 100 μM histamine) was “accelerated” and the “efficacy of histamine relative to GABA” value (α4β3δ GABAAR [2]; whole-cell currents) was 3 fold. For the same compound, the “enhancement of GABA current by histamine” value (β3δ GABAAR) was “Only modest responses”, the “enhancement of GABA current by histamine” value (β3δ GABAAR; listed as Histamine) was “only modestly” and the “enhancement of GABA current by histamine” value (α4β3 GABAAR) was “Only modest responses”. The “enhancement of GABA current by histamine” value (α4β3 GABAAR; listed as Histamine) was “only modestly”, the “enhancement of GABA current by histamine” value (β3 GABAAR) was “Only modest responses” and the “enhancement of GABA current by histamine” value (β3 GABAAR; listed as Histamine) was “only modestly”.
